From publication PMC5933427 (Chemical Science, 2016)

Legend:
[1] = test system: MDB-MA-231; test: MTT cytotoxicity assay; format: cell-based, human; details: read-out: IC50 MDB-MA-231, 48 h
In short: (§1)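 Cancer lines and normal LO2 cells were incubated with test compound for 48 h before viability was assessed. IC50 values reported as means ± SD.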

[2] = test system: A549; test: MTT cytotoxicity assay; format: cell-based, human; details: 48 h; for IC50: read-out: IC50 A549, MTT
In short: as §1

[3] = test system: HeLa; test: MTT cytotoxicity assay; format: cell-based, human; details: read-out: IC50 HeLa, 48 h
In short: as §1

[4] = test system: cisplatin-resistant A549 (A549R); test: MTT cytotoxicity assay; format: cell-based, human; details: for IC50: read-out: IC50 A549R, 48 h, MTT; for cross-resistance with cisplatin: cisplatin-resistant A549R cells
In short: as §1

[5] = test system: LO2; test: MTT cytotoxicity assay; format: cell-based; details: read-out: IC50 LO2, 48 h, human normal liver cells
In short: as §1

[6] = test system: PC3; test: MTT cytotoxicity assay; format: cell-based, human; details: read-out: IC50 PC3, 48 h
In short: as §1

[7] = Lipophilicity, shake-flask log Po/w; format: physicochemical; details: octanol/water
[8] = test system: A549 cells; test: Intracellular ATP quantification; format: cell-based, human; details: for impact on intracellular ATP levels: A549, 6 h, versus control cells; for intracellular ATP level: A549, 10 μM, 6 h, control 86.3 ± 1.0 nM
In short: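 A549 cells exposed for 6 h to vehicle or to test compound across several concentrations. Intracellular ATP content measured and reported in nM, relative to vehicle-treated control cells.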

[9] = test system: caspase-3/7 in A549 cells; test: Caspase-3/7 activity, Caspase-Glo assay; format: cell-based, human; details: A549, 10 μM, 12 h
[10] = test system: A549 cells; test: MTT viability with z-VAD-fmk pretreatment; format: cell-based, human; details: A549, z-VAD-fmk 50 μM 2 h, then 24 h
[11] = test system: A549/LO2 coculture; test: Co-culture model of A549 and LO2 cells, annexin V/PI; format: cell-based, human; details: 10 μM, 24 h, A549 Hoechst-prelabeled
[12] = test system: A549 cells; test: Cell cycle analysis, PI flow cytometry; format: cell-based, human; details: A549, 2.5 μM, 24 h; control 57.4 ± 3.1%
[13] = test system: A549 cells; test: Annexin V/PI double staining, flow cytometry; format: cell-based, human; details: 24 h; for apoptotic cells: A549, 10 μM, control 1.4 ± 0.02%; for effect of NAC pre-treatment on apoptosis-inducing capability: A549, NAC 10 mM
In short: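 A549 cells treated with test compound for 24 h, then double-labelled with annexin V and PI and analysed by flow cytometry. Early apoptotic cells scored as annexin V-positive/PI-negative, and late apoptotic/necrotic cells as annexin V-positive/PI-positive. Both fractions were counted as apoptotic.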

[14] = Stability of complex 2 by 1H NMR; format: physicochemical; details: DMSO-d6/D2O (v/v, 7/3), 37 °C
[15] = test system: A549 cells; test: MTT viability with NAC pretreatment; format: cell-based, human; details: A549, NAC 10 mM 1 h, then 24 h
[16] = test system: A549 cells; test: Microarray gene chip analysis; format: cell-based, human; details: A549, 3 μM, 24 h
[17] = test system: A549 cells; test: MMP analysis, JC-1 flow cytometry; format: cell-based, human; details: A549, 10 μM, 6 h, control 6.6 ± 0.7%
[18] = target: bovine serum albumin (BSA) (Bos taurus, UniProt P02769); test: Emission enhancement upon binding with BSA; details: molar ratio BSA : Ir(III) 8 : 1
[19] = test system: A549 cells; test: Intracellular ROS detection, H2DCFDA flow cytometry; format: cell-based, human; details: A549, 10 μM, 6 h
[20] = test system: A549 cells; test: Mitochondrial bioenergetics, Seahorse OCR; format: cell-based, human; details: for non-mitochondrial respiration: after rotenone/antimycin A; for ATP production (coupled respiration, OCR): oligomycin; for ATP production (coupled respiration, OCR) / basal OCR: versus control
In short: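 Oxygen consumption rate of treated A549 cells measured on a Seahorse XF24 analyser. Sequential injections: oligomycin 0.75 μM, FCCP 0.6 μM, then rotenone 0.5 μM plus antimycin A 0.5 μM. OCR normalised to protein by BCA assay. Basal respiration = basal OCR minus post-rotenone/antimycin OCR. ATP-linked respiration = basal minus post-oligomycin OCR. Non-mitochondrial respiration = OCR remaining after rotenone/antimycin.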

Chain of bovine serum albumin (BSA) (P02769 25-607): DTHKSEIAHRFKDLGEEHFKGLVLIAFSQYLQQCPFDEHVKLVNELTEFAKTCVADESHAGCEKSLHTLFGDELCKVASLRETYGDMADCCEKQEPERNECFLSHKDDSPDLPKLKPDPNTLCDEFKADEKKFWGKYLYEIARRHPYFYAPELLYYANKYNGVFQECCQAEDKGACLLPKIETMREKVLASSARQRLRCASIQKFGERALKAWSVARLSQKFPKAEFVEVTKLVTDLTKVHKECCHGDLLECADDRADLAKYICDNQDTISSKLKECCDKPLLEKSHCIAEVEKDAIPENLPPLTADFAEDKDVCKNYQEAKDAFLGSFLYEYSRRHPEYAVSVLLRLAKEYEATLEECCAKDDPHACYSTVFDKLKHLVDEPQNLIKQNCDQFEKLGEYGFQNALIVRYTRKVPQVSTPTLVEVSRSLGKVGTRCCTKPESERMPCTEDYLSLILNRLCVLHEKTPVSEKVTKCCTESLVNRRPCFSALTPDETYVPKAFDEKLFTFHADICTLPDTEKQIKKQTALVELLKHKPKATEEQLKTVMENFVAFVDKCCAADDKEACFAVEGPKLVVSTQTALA

SMILES | IC50 [1] [µM] | IC50 [2] [µM] | IC50 [3] [µM] | IC50 [4] [µM] | IC50 [5] [µM] | IC50 [6] [µM] | Lipophilicity (log Po/w) [7] | impact on intracellular ATP levels [8] | increase of caspase-3/7 activity [9] | effect of z-VAD-fmk pre-treatment on antiproliferative activity [10] | percentage of cells in the G0/G1 phase [12] [%] | apoptotic cells [13] [%] | effect of NAC pre-treatment on apoptosis-inducing capability [13] | effect of NAC pre-treatment on antiproliferative potency [15] | intracellular ATP level [8] [nM] | cross-resistance with cisplatin [4] | percentage of cells with mitochondrial membrane depolarization [17] [%] | increase of mean fluorescent intensity (MFI) of DCF [19] | non-mitochondrial respiration [20] | ATP production (coupled respiration, OCR) [20] | further results
N.N.[Cl][Pt][Cl] [Cisplatin, reference compound] | 27.5 ± 2.5 | 22.4 ± 2 | 18.8 ± 1.4 | 120 ± 6.5 | 26.9 ± 1.9 | 23.8 ± 2 |  |  |  |  |  |  |  |  |  |  |  |  |  |  | 
F[P-](F)(F)(F)(F)F.OCc1ccnc(-c2cc(CO)ccn2)c1.[Ir+3].[c-]1ccccc1-c1ccccn1.[c-]1ccccc1-c1ccccn1 [Complex 1] | 24.5 ± 1.9 | 24 ± 2 | 10 ± 0.9 | 42.2 ± 2.7 | > 100 | > 100 | 0.23 | not obvious |  |  |  |  |  |  |  |  |  |  |  |  | 
ClCc1ccnc(-c2cc(CCl)ccn2)c1.F[P-](F)(F)(F)(F)F.[Ir+3].[c-]1ccccc1-c1ccccn1.[c-]1ccccc1-c1ccccn1 [Complex 2] | 0.33 ± 0.02 | 0.4 ± 0.02 | 0.52 ± 0.04 | 0.64 ± 0.04 | 4.5 ± 0.3 | 1.4 ± 0.1 | 1.28 | significant dose-dependent decrease | approximately 1.6 fold | inhibits the antiproliferative activity | 85.3 ± 4.4 | 17.5 ± 0.8 | decreases the apoptosis-inducing capability | significantly diminishes | 30.2 ± 2.4 | not cross-resistant with cisplatin | 85.7 ± 1.7 | approximately 5.5 fold | decrease | dose-dependent decrease | selectivity for cancerous A549 cells over noncancerous LO2 cells ([2]; from IC50 values): ~11 fold; selective killing of cancer cells in co-culture [11]: most of the A549 cells (blue nuclei) are stained positively by both annexin V and PI, while the LO2 cells are still viable; complex invariant (intact) ([14]; 48 h): about 98.5%; complex transformed (hydrolysis of chloromethyl groups) ([14]; 7 days): about 26.2%; No. of down-regulated genes sets (p< 0.05, FC> 2) [16]: 715; No. of up-regulated genes sets (p< 0.05, FC> 2) [16]: 507; emission enhancement upon binding with BSA [18]: ~11.6 fold; basal OCR [20]: decrease
ClCc1ccnc(-c2cc(CCl)ccn2)c1.F[P-](F)(F)(F)(F)F.Fc1c[c-]c(-c2ccccn2)c(F)c1.Fc1c[c-]c(-c2ccccn2)c(F)c1.[Ir+3] [Complex 4] | 0.66 ± 0.05 | 0.21 ± 0.02 | 1.8 ± 0.1 | 0.74 ± 0.05 | 1.5 ± 0.1 | 1.04 ± 0.09 | 2.12 | significant dose-dependent decrease | ~1.7 fold | inhibits the antiproliferative activity | 88.8 ± 5.2 | 61.5 ± 1.1 | decreases the apoptosis-inducing capability | significantly diminishes | 20.2 ± 3.3 | not cross-resistant with cisplatin | 82.4 ± 7.6 | ~13.7 fold | decrease | dose-dependent decrease | basal OCR [20]: decrease
F[P-](F)(F)(F)(F)F.Fc1c[c-]c(-c2ccccn2)c(F)c1.Fc1c[c-]c(-c2ccccn2)c(F)c1.OCc1ccnc(-c2cc(CO)ccn2)c1.[Ir+3] [Complex 3] | 12.3 ± 1.1 | 16.8 ± 1.2 | 2.7 ± 0.2 | 17.8 ± 1.4 | 8.1 ± 0.5 | 38 ± 1.9 | 1.09 | not obvious |  |  |  |  |  |  |  |  |  |  |  |  | 
